Laboratory results reported in PubChem BioAssay AID602401 (Sanford-Burnham Center for Chemical Genomics, 2012).
Activity calls are given as the source filed them.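 The calls were made as follows: active = IC50 below 100 µM in the TR-FRET assay, unless also active in the caspase-3 counter assay; inactive = the rest, including compounds also active in caspase-3.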

Each molecule was assayed against Caspase-3 (Homo sapiens) (UniProt P42574) (assay: caspase-3 inhibition by analogues, SAR follow-up, counter-screen for UBC13 polyubiquitin inhibitor project, biochemical, Caspase-Glo luminescence, set 4 (AID 602401)). Details: recombinant caspase-3, Caspase-Glo luminescence, 60 min.
How it was run: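 system = Caspase-3 enzyme | input = Caspase-3 2X solution, 0.046 nM | buffer or medium = Hepes pH 7.8 with DTT, EDTA, Tween, BSA | also added = Caspase-Glo substrate added as 2X working solution at 0.75X | timing = 60 min reaction, room temperature | signal = luminescence from Caspase-Glo substrate cleavage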

Sequence of Caspase-3 (Homo sapiens) (P42574 whole entry, looked up): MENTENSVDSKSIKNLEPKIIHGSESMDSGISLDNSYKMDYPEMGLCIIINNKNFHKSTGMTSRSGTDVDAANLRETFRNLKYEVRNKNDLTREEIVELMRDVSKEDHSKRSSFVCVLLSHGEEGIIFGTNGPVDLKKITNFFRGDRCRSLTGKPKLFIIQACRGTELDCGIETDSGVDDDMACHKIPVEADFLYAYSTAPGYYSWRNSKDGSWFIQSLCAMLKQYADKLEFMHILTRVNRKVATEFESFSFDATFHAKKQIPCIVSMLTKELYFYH

| SMILES | IC50 |
| --- | --- |
| O=C(NCC1CCN(Cc2cccc(Cl)c2)CC1)[C@H]1CCCN(c2ncnc3c2nc2n3CCCCC2)C1 | > 100 µM (inactive) |
| O=C(C1CCN(c2ncnc3c2nc2n3CCCCC2)CC1)N1CCOCC1 | > 100 µM (inactive) |
| O=C(NCc1ccc(Cl)c(Cl)c1)C1CCCN(c2ncnc3c2nc2n3CCCC2)C1 (stereo unspecified) | > 100 µM (inactive) |
| O=C(NCC1CCN(Cc2ccc(Cl)c(Cl)c2)CC1)C1CCCN(c2ncnc3c2nc2n3CCCCC2)C1 (stereo unspecified) | > 100 µM (inactive) |
| O=C(Nc1ccc(CN2CCCCC2)cc1)C1CCN(c2ncnc3c2nc2n3CCCCC2)CC1 | > 100 µM (inactive) |
| Cc1ccc(C)c(N2CCN(CCCNC(=O)C3CCCN(c4ncnc5c4nc4n5CCCCC4)C3)CC2)c1 (stereo unspecified) | > 100 µM (inactive) |
| Cc1ccccc1CN1CCC(CNC(=O)C2CCCN(c3ncnc4c3nc3n4CCCCC3)C2)CC1 (stereo unspecified) | > 100 µM (inactive) |
| O=C(NCCCN1CCCCC1)C1CCN(c2ncnc3c2nc2n3CCCCC2)CC1 | > 100 µM (inactive) |
| Cc1ccc(C)c(CN2CCC(CNC(=O)C3CCCN(c4ncnc5c4nc4n5CCCCC4)C3)CC2)c1 (stereo unspecified) | > 100 µM (inactive) |
| CCC1CCCCN1CCCNC(=O)C1CCN(c2ncnc3c2nc2n3CCCCC2)CC1 (stereo unspecified) | > 100 µM (inactive) |
| O=C(NCc1ccc(Cl)c(Cl)c1)C1CCCN(c2ncnc3c2nc2n3CCCCC2)C1 (stereo unspecified) | > 100 µM (inactive) |
| O=C(c1ccco1)N1CCN(C(=O)C2CCN(c3ncnc4c3nc3n4CCCCC3)CC2)CC1 | > 100 µM (inactive) |
| Cc1cccc(NC(=O)C2CCCN(c3ncnc4c3nc3n4CCCCC3)C2)c1 (stereo unspecified) | > 100 µM (inactive) |
| CC1CC(C)CN(C(=O)C2CCN(c3ncnc4c3nc3n4CCCCC3)CC2)C1 (stereo unspecified) | > 100 µM (inactive) |
| Cc1cc(C)cc(NC(=O)C2CCCN(c3ncnc4c3nc3n4CCCCC3)C2)c1 (stereo unspecified) | > 100 µM (inactive) |
| Cc1cc(C)cc(NC(=O)C2CCN(c3ncnc4c3nc3n4CCCC3)CC2)c1 | > 100 µM (inactive) |
| COc1ccccc1N1CCN(CCCNC(=O)C2CCCN(c3ncnc4c3nc3n4CCCCC3)C2)CC1 (stereo unspecified) | > 100 µM (inactive) |
| COc1ccc(Cl)cc1NC(=O)C1CCN(c2ncnc3c2nc2n3CCCCC2)CC1 | > 100 µM (inactive) |
| COc1cc(Cl)c(C)cc1NC(=O)C1CCN(c2ncnc3c2nc2n3CCCCC2)CC1 | > 100 µM (inactive) |
| Cc1cc(C)cc(NC(=O)C2CCN(c3ncnc4c3nc3n4CCCCC3)CC2)c1 | > 100 µM (inactive) |
| O=C(C1CCN(c2ncnc3c2nc2n3CCCCC2)CC1)N1CCN(c2ncccn2)CC1 | > 100 µM (inactive) |
| O=C(C1CCN(c2ncnc3c2nc2n3CCCCC2)CC1)N1CCN(c2ccc(F)cc2)CC1 | > 100 µM (inactive) |
| Cc1ccc(NC(=O)C2CCCN(c3ncnc4c3nc3n4CCCCC3)C2)cc1F (stereo unspecified) | > 100 µM (inactive) |
| O=C(NCC1CCN(Cc2cccc(Cl)c2)CC1)C1CCCN(c2ncnc3c2nc2n3CCCCC2)C1 (stereo unspecified) | > 100 µM (inactive) |
| O=C(NCC1CCN(Cc2ccc(Cl)cc2)CC1)C1CCCN(c2ncnc3c2nc2n3CCCCC2)C1 (stereo unspecified) | > 100 µM (inactive) |
| O=C(NCC1CCN(Cc2cccc(Cl)c2)CC1)[C@@H]1CCCN(c2ncnc3c2nc2n3CCCC2)C1 | > 100 µM (inactive) |
| O=C(NCC1CCN(Cc2cccc(Cl)c2)CC1)[C@@H]1CCCN(c2ncnc3c2nc2n3CCCCC2)C1 | > 100 µM (inactive) |

| SMILES | IC50 |
| --- | --- |
| O=C(NCC1CCN(Cc2ccc(Cl)c(Cl)c2)CC1)C1CCCN(c2ncnc3c2nc2n3CCCC2)C1 (stereo unspecified) | > 100 µM (inactive) |
| O=C(NCC1CCN(Cc2ccccc2F)CC1)C1CCCN(c2ncnc3c2nc2n3CCCCC2)C1 (stereo unspecified) | > 100 µM (inactive) |
| COc1cc(OC)c(NC(=O)C2CCN(c3ncnc4c3nc3n4CCCCC3)CC2)cc1Cl | > 100 µM (inactive) |
| CCCN1CCN(C(=O)C2CCN(c3ncnc4c3nc3n4CCCCC3)CC2)CC1 | > 100 µM (inactive) |
| O=C(NCc1cccc(Cl)c1)C1CCCN(c2ncnc3c2nc2n3CCCC2)C1 (stereo unspecified) | > 100 µM (inactive) |
| O=C(C1CCN(c2ncnc3c2nc2n3CCCCC2)CC1)N1CCN(c2ccccn2)CC1 | > 100 µM (inactive) |
| CC1CCCCN1C(=O)C1CCN(c2ncnc3c2nc2n3CCCCC2)CC1 (stereo unspecified) | > 100 µM (inactive) |
| O=C(NCCCN1CCN(c2ccccc2)CC1)C1CCCN(c2ncnc3c2nc2n3CCCCC2)C1 (stereo unspecified) | > 100 µM (inactive) |
| O=C(NCC1CCN(Cc2ccccc2Cl)CC1)C1CCCN(c2ncnc3c2nc2n3CCCC2)C1 (stereo unspecified) | > 100 µM (inactive) |
| O=C(NCc1cccc(Cl)c1)C1CCCN(c2ncnc3c2nc2n3CCCCC2)C1 (stereo unspecified) | > 100 µM (inactive) |
| O=C(Nc1ccc(F)c(Cl)c1)C1CCN(c2ncnc3c2nc2n3CCCCC2)CC1 | > 100 µM (inactive) |
| Cc1cccc(N2CCN(CCCNC(=O)C3CCCN(c4ncnc5c4nc4n5CCCCC4)C3)CC2C)c1 (stereo unspecified) | > 100 µM (inactive) |
| O=C(NCC1CCN(Cc2ccccc2Cl)CC1)C1CCCN(c2ncnc3c2nc2n3CCCCC2)C1 (stereo unspecified) | > 100 µM (inactive) |
| O=C(NCCCN1CCN(c2ccc(F)cc2)CC1)C1CCCN(c2ncnc3c2nc2n3CCCCC2)C1 (stereo unspecified) | > 100 µM (inactive) |
| O=C(NCC1CCN(Cc2ccc(F)cc2)CC1)C1CCCN(c2ncnc3c2nc2n3CCCCC2)C1 (stereo unspecified) | > 100 µM (inactive) |
| Cc1ccc(NC(=O)C2CCCN(c3ncnc4c3nc3n4CCCC3)C2)cc1C (stereo unspecified) | > 100 µM (inactive) |
| O=C(NCC1CCN(Cc2cccc(Cl)c2)CC1)[C@H]1CCCN(c2ncnc3c2nc2n3CCCC2)C1 | > 100 µM (inactive) |
| Cc1cccc(NC(=O)C2CCCN(c3ncnc4c3nc3n4CCCC3)C2)c1 (stereo unspecified) | > 100 µM (inactive) |
| Cc1ccc(NC(=O)C2CCCN(c3ncnc4c3nc3n4CCCC3)C2)cc1F (stereo unspecified) | > 100 µM (inactive) |
| CC1CCCC(C)N1CCCNC(=O)C1CCCN(c2ncnc3c2nc2n3CCCCC2)C1 (stereo unspecified) | > 100 µM (inactive) |
| Cc1ccc(NC(=O)C2CCCN(c3ncnc4c3nc3n4CCCC3)C2)cc1Br (stereo unspecified) | > 100 µM (inactive) |
| COc1ccc(NC(=O)C2CCN(c3ncnc4c3nc3n4CCCCC3)CC2)cc1Cl | > 100 µM (inactive) |
| Cc1cc(C)cc(NC(=O)C2CCCN(c3ncnc4c3nc3n4CCCC3)C2)c1 (stereo unspecified) | > 100 µM (inactive) |
| O=C(NCC1CCN(Cc2cccc(Cl)c2)CC1)C1CCCN(c2ncnc3c2nc2n3CCCC2)C1 (stereo unspecified) | > 100 µM (inactive) |
| O=C(NCC1CCN(Cc2ccc(Cl)cc2)CC1)C1CCCN(c2ncnc3c2nc2n3CCCC2)C1 (stereo unspecified) | > 100 µM (inactive) |
| Cc1ccc(NC(=O)C2CCCN(c3ncnc4c3nc3n4CCCCC3)C2)cc1Br (stereo unspecified) | > 100 µM (inactive) |

Other lines, results leading:

| IC50 | SMILES |
| --- | --- |
| > 100 µM (inactive) | O=C(NCc1ccc(Cl)c(Cl)c1)C1CCN(c2ncnc3c2nc2n3CCCC2)CC1 |
| > 100 µM (inactive) | Cc1ccc(NC(=O)C2CCN(c3ncnc4c3nc3n4CCCCC3)CC2)cc1Br |
| > 100 µM (inactive) | Cc1ccc(NC(=O)C2CCN(c3ncnc4c3nc3n4CCCC3)CC2)cc1C |
| > 100 µM (inactive) | CN(CCNC(=O)C1CCN(c2ncnc3c2nc2n3CCCCC2)CC1)Cc1ccccc1 |
| > 100 µM (inactive) | Cc1ccc(NC(=O)C2CCN(c3ncnc4c3nc3n4CCCCC3)CC2)cc1F |
| > 100 µM (inactive) | Cc1cccc(NC(=O)C2CCN(c3ncnc4c3nc3n4CCCCC3)CC2)c1C |
| > 100 µM (inactive) | Cc1ccc(NC(=O)C2CCN(c3ncnc4c3nc3n4CCCC3)CC2)cc1Br |
| > 100 µM (inactive) | Cc1ccc(NC(=O)C2CCN(c3ncnc4c3nc3n4CCCCC3)CC2)cc1Cl |
| > 100 µM (inactive) | O=C(Nc1cccc(Cl)c1)C1CCN(c2ncnc3c2nc2n3CCCCC2)CC1 |
| > 100 µM (inactive) | Cc1cccc(NC(=O)C2CCN(c3ncnc4c3nc3n4CCCCC3)CC2)c1 |
| > 100 µM (inactive) | Cc1ccc(NC(=O)C2CCN(c3ncnc4c3nc3n4CCCCC3)CC2)c(Cl)c1 |
| > 100 µM (inactive) | O=C(NCc1cccc(Cl)c1)C1CCN(c2ncnc3c2nc2n3CCCCC2)CC1 |
| > 100 µM (inactive) | O=C(Nc1cc(F)ccc1F)C1CCN(c2ncnc3c2nc2n3CCCCC2)CC1 |
| > 100 µM (inactive) | O=C(C1CCN(c2ncnc3c2nc2n3CCCCC2)CC1)N1CCN(Cc2ccccc2)CC1 |
| > 100 µM (inactive) | Cc1ccc(NC(=O)C2CCN(c3ncnc4c3nc3n4CCCC3)CC2)cc1F |
| > 100 µM (inactive) | O=C(C1CCN(c2ncnc3c2nc2n3CCCCC2)CC1)N1CCN(c2ccccc2)CC1 |
| 63.4 µM | O=C(NCc1cccc(Cl)c1)C1CCN(c2ncnc3c2nc2n3CCCC2)CC1 |
| > 100 µM (inactive) | O=C(NCc1ccc(Cl)c(Cl)c1)C1CCN(c2ncnc3c2nc2n3CCCCC2)CC1 |
| 69 µM | Cc1cccc(NC(=O)C2CCN(c3ncnc4c3nc3n4CCCC3)CC2)c1 |
| > 100 µM (inactive) | Cc1c(Cl)cccc1NC(=O)C1CCN(c2ncnc3c2nc2n3CCCCC2)CC1 |
| > 100 µM (inactive) | Cc1ccc(NC(=O)C2CCN(c3ncnc4c3nc3n4CCCCC3)CC2)cc1C |
| > 100 µM (inactive) | O=C(C1CCN(c2ncnc3c2nc2n3CCCCC2)CC1)N1CCC(Cc2ccccc2)CC1 |
| > 100 µM (inactive) | Cc1cc(Cl)ccc1NC(=O)C1CCN(c2ncnc3c2nc2n3CCCCC2)CC1 |
